Test results reported in publication PMC11310838 (RSC Advances, 2024).
Where two headings read alike, the source gives them in different places.

How the values were obtained:
HCT116 cell line = test: Sulforhodamine B; assay type: cell-based, human; conditions: for inhibition at 100 µM: read-out: Percentage of cell growth inhibition at [100 μM] HCT116
Summary of the method: (§1)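 Carcinoma lines came from the National Cancer Institute, Cairo, and were grown as monolayers in DMEM with 10% FBS and 1% penicillin–streptomycin. Final DMSO was ≤0.1% (v/v). Cells were treated for 48 h either at a single 100 μM dose (% growth inhibition) or at 0, 6.25, 12.5, 25 and 50 μM. SRB staining was read at 570 nm as % viability. IC50 came from dose–response curve fitting.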

MCF7 cell line = test: Sulforhodamine B; assay type: cell-based, human; conditions: Homo sapiens, MCF7, 48 h; for IC50: read-out: IC50 (μM) ± SD MCF7; for inhibition at 100 µM: read-out: Percentage of cell growth inhibition at [100 μM] MCF7
Summary of the method: as §1

HEPG2 cell line = test: Sulforhodamine B; assay type: cell-based, human; conditions: Homo sapiens, HepG2, 48 h; for IC50: read-out: IC50 (μM) ± SD HEPG2; for inhibition at 100 µM: read-out: Percentage of cell growth inhibition at [100 μM] HEPG2
Summary of the method: as §1

[1] = test system: cancer cell lines (HCT116, HEPG2, MCF7); test: SRB single-dose screen, summary over cancer cell lines; assay type: cell-based; conditions: Homo sapiens, 48 h, read-out: percentage of cell growth inhibition on the cancer cell lines
Summary of the method: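 Human carcinoma lines grown as monolayers in DMEM with 10% FBS and 1% penicillin–streptomycin. Each test compound was applied once at 100 μM for 48 h, with final DMSO at most 0.1% (v/v) in control and treated wells. Growth was measured by sulforhodamine-B staining, with OD read at 570 nm. Percentage growth inhibition was calculated from viability relative to the untreated control.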

[2] = test system: HDF cell line (Human Dermal Fibroblasts); test: Sulforhodamine B; assay type: cell-based; conditions: Homo sapiens, HDF, 48 h, read-out: Percentage of cell growth inhibition at [100 μM] HDF
Summary of the method: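 Normal human dermal fibroblasts came from the National Cancer Institute, Cairo. Final DMSO was ≤0.1% (v/v). Cells were exposed to the test compound at a single 100 μM dose for 48 h. Growth inhibition was measured by the sulforhodamine-B method, with absorbance read at 570 nm and expressed as percentage of cell viability.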

EGFR kinase = EGFR kinase (Homo sapiens, UniProt P00533); test: EGFR kinase inhibitory assay; assay type: biochemical; conditions: for % of EGFR inhibition: concentration not given, average of three replicates
Sequence of EGFR kinase (P00533 25-1210): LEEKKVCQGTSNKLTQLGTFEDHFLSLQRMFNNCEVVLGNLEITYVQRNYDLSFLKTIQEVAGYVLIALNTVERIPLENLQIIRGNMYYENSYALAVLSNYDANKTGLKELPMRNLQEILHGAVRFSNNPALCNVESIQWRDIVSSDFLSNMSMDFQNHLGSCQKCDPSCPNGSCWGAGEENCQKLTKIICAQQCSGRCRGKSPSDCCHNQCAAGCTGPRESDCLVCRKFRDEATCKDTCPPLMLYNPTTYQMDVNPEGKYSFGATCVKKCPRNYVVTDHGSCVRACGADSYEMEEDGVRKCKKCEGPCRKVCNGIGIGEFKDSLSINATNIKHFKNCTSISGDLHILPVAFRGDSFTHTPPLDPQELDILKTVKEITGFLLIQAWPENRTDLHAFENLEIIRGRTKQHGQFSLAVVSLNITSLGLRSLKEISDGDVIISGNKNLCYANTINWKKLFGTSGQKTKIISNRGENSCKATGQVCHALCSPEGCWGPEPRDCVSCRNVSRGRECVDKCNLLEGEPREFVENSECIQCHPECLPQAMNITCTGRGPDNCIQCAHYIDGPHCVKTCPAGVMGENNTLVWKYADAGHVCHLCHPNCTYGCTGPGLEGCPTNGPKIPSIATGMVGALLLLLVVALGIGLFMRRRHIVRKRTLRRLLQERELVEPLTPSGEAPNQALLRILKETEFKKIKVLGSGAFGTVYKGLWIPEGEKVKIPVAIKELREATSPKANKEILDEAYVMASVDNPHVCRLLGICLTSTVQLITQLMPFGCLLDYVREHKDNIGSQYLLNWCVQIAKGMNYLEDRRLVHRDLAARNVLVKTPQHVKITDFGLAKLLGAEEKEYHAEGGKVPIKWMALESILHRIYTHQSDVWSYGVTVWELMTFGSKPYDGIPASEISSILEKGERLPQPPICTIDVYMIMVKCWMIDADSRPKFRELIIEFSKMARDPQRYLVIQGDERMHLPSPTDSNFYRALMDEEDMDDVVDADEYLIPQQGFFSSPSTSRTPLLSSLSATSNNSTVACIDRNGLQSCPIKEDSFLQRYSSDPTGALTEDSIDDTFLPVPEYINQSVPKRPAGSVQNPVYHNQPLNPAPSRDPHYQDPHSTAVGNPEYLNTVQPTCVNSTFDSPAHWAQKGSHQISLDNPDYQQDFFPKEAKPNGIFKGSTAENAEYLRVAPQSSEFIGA

HCT-116 cells [3] = test: RT-PCR of apoptosis-related genes; assay type: cell-based, human; conditions: HCT-116, IC50 = 8.5 μM, 48 h, untreated control = 1
Summary of the method: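 HCT-116 cells were exposed to the test compound for 48 h, alongside untreated cells. Relative expression of apoptosis-related genes was measured by real-time PCR. Ct values were normalised to β-actin, and untreated control was set to fold change = 1. Data are the mean ± SD of 3 independent runs.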

HCT-116 cells [4] = test: DNA content-flow cytometry cell cycle analysis; assay type: cell-based, human; conditions: HCT-116, treated at IC50 = 8.5 μM, 48 h; control 3.77%
HCT-116 cells [5] = test: Annexin V/PI staining flow cytometry; assay type: cell-based, human; conditions: HCT-116, treated at IC50 = 8.5 μM, 48 h
[6] = Homo sapiens, HCT-116, 48 h, read-out: IC50 (μM) ± SD HCT116, 48 h treatment, SRB

| SMILES | IC50 (HCT116 cell line; [6]) [µM] | IC50 (MCF7 cell line) [µM] | IC50 (HEPG2 cell line) [µM] | IC50 (EGFR kinase) [nM] | % of EGFR inhibition (EGFR kinase) [%] | inhibition at 100 µM (HCT116 cell line; Homo sapiens, HCT-116, 48 h) [%] | inhibition at 100 µM (MCF7 cell line) [%] | inhibition at 100 µM (HEPG2 cell line) [%] | inhibition at 100 µM [1] [%] | inhibition at 100 µM [2] [%] | other results |
| --- | --- | --- | --- | --- | --- | --- | --- | --- | --- | --- | --- |
| Cc1nc(NN=Cc2ccc(OCC(=O)N3CCN(C(=O)COc4ccc(C=NNc5nc(C)c(N=Nc6ccc([N+](=O)[O-])cc6)s5)cc4)CC3)cc2)sc1N=Nc1ccc([N+](=O)[O-])cc1 [Compound 9e, 1,1′-(Piperazine-1,4-diyl)bis(2-(4-(((4-methyl-5-(4-nitrophenylazo)thiazol-2-yl)hydrazono)methyl)-phenoxy)ethanone)] | 20.4 ± 3.4 | 22 ± 4.5 | 32.2 ± 4.5 | – | – | 86.8 ± 2.09 | 84.6 ± 2.02 | 77.5 ± 7.73 | > 80 | 18.6 ± 32.1 | – |
| NC(=S)NN=Cc1ccccc1OCC(=O)N1CCN(C(=O)COc2ccccc2C=NNC(N)=S)CC1 [Compound 7b, 1,1′-(Piperazine-1,4-diyl)bis(2-(2-(2-carbamothioylhydrazono)methylphenoxy)ethanone)] | 20.7 ± 1.5 | 48.5 ± 4.8 | 41.3 ± 3.9 | 3.5 ± 0.1 | 89.7 ± 2.8 | 90.1 ± 3.41 | 88.9 ± 5.46 | 89.1 ± 2.22 | > 80 | 66.5 ± 11.5 | – |
| Cc1nc(NN=Cc2ccccc2OCC(=O)N2CCN(C(=O)COc3ccccc3C=NNc3nc(C)c(N=Nc4ccc(Br)cc4)s3)CC2)sc1N=Nc1ccc(Br)cc1 [Compound 9i, 1,1′-(Piperazine-1,4-diyl)bis(2-(2-(((4-methyl-5-(4-bromophenylazo)thiazol-2-yl)hydrazono)-methyl)phenoxy)ethanone)] | 8.5 | 13 ± 2.8 | 22 ± 2.9 | 1.2 ± 0.05 | 97.5 ± 2.1 | 89.6 ± 5.3 | 89.9 ± 2.3 | 91 ± 3.56 | > 80 | 71.6 ± 17.3 | IC50 (HCT116 cell line; read-out: IC50 (μM) ± SD HCT116, 48 h treatment, SRB): 8.51 ± 2.5 µM; Bcl-2 expression fold change (HCT-116 cells [3]; downregulated): 0.76 fold change; P53 fold change (HCT-116 cells [3]; upregulated): 10.87 fold change; caspase-3 level fold change (HCT-116 cells [3]; upregulated): 9.87 fold change; caspase-8 level fold change (HCT-116 cells [3]; upregulated): 7.6 fold change; caspase-9 level fold change (HCT-116 cells [3]; upregulated): 11.6 fold change; cell population at the P2 phase (HCT-116 cells [4]): 51.89%; induction of apoptotic cell death vs untreated control (HCT-116 cells [5]): 4.16 fold; induction of necrosis cell death vs untreated control (HCT-116 cells [5]): 4.79 fold; early apoptosis (HCT-116 cells [5]; control 1.69%): 0.54%; late apoptosis (HCT-116 cells [5]; control 2.36%): 16.31%; total apoptosis (HCT-116 cells [5]; control 4.05%): 16.85% |

Second part, led by results:

| IC50 (HCT116 cell line; [6]) [µM] | IC50 (MCF7 cell line) [µM] | IC50 (HEPG2 cell line) [µM] | IC50 (EGFR kinase) [nM] | % of EGFR inhibition (EGFR kinase) [%] | SMILES | inhibition at 100 µM (HCT116 cell line; Homo sapiens, HCT-116, 48 h) [%] | inhibition at 100 µM (MCF7 cell line) [%] | inhibition at 100 µM (HEPG2 cell line) [%] | inhibition at 100 µM [1] [%] | inhibition at 100 µM [2] [%] | other results |
| --- | --- | --- | --- | --- | --- | --- | --- | --- | --- | --- | --- |
| 9.98 ± 2 | 13.7 ± 2.3 | 23.8 ± 4 | 12.1 ± 0.04 | 83.7 ± 1.4 | Cc1nc(NN=Cc2ccc(OCC(=O)N3CCN(C(=O)COc4ccc(C=NNc5nc(C)c(N=Nc6ccccc6)s5)cc4)CC3)cc2)sc1N=Nc1ccccc1 [Compound 9a, 1,1′-(Piperazine-1,4-diyl)bis(2-(4-(((4-methyl-5-(phenylazo)thiazol-2-yl)hydrazono)methyl)-phenoxy)ethanone)] | 81 ± 3.91 | 85.9 ± 5.94 | 74.7 ± 4.49 | > 80 | 18.2 ± 11.5 | – |
| 18.4 ± 4 | 19.4 ± 3 | 24.5 ± 4 | – | – | O=C(COc1ccc(C=NN=c2sc(-c3ccc(Cl)cc3)nn2-c2ccccc2)cc1)N1CCN(C(=O)COc2ccc(C=NN=c3sc(-c4ccc(Cl)cc4)nn3-c3ccccc3)cc2)CC1 [Compound 13b, 1,1′-(Piperazine-1,4-diyl)bis(2-(4-(((5-(4-chlorophenyl)-3-phenyl-1,3,4-thiadiazol-2(3H)-ylidene)-hydrazono)methyl)phenoxy)ethanone)] | 89.3 ± 2.83 | 90.8 ± 1.39 | 85.1 ± 3.16 | > 80 | 79.2 ± 3.71 | – |
| 11.5 ± 2.5 | 24.7 ± 3.6 | 26.5 ± 2.7 | 54.6 ± 0.9 | 74.8 ± 1.6 | Cc1ccc(N=Nc2sc(NN=Cc3ccc(OCC(=O)N4CCN(C(=O)COc5ccc(C=NNc6nc(C)c(N=Nc7ccc(C)cc7)s6)cc5)CC4)cc3)nc2C)cc1 [Compound 9b, 1,1′-(Piperazine-1,4-diyl)bis(2-(4-(((4-methyl-5-(4-tolylazo)thiazol-2-yl)hydrazono)methyl)-phenoxy)ethanone)] | 85.2 ± 2.11 | 89.5 ± 2.34 | 56.5 ± 4.93 | > 80 | 27.6 ± 25.1 | – |
